Experiments:
[1] = system: A549; experiment: Cytotoxicity against human A549 cells after 24 hrs by SRB assay; type: functional, cell-based; conditions: A549, 24 h
[2] = system: HL-60; experiment: Cytotoxicity against human HL60 cells after 72 hrs by MTT assay; type: functional, cell-based; conditions: HL-60, 72 h
How it was run: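 HL-60 human tumor cells were plated 24 h ahead, then given various compound concentrations continuously for 72 h. Proliferation inhibition was measured by MTT tetrazolium reduction, and IC50 was derived from the inhibition rates. Etoposide (VP-16) was the positive control.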

[3] = system: A549; experiment: Cytotoxicity against human A549 cells after 72 hrs by SRB assay; conditions: A549, 72 h

Compound | IC50 [1] [µM] | IC50 [2] [µM] | IC50 [3] [µM]
CC(C)(O)C1Cc2ccc(/C=C\CO)c(CO)c2O1 (stereo unspecified) | > 100 | > 100 | –
CC1=CC(=O)[C@H]2C(C)(C)[C@@H](O)CC[C@]2(C)[C@@]1(O)CO [USTUSOL A] | – | > 100 | > 100
CC1=CC(=O)[C@H]2C(C)(C)C[C@@H](O)C[C@]2(C)[C@@]1(O)CO [USTUSOL B] | – | > 100 | > 100
CO[C@@H]1C=C(CO)[C@](O)(CO)[C@@]2(C)CCCC(C)(C)[C@H]12 [USTUSOL C] | – | > 100 | > 100
CC(O)C/C=C/C=C/C=C/C(=O)OC1C=C2COC(=O)[C@]2(O)[C@@]2(C)CCCC(C)(C)[C@H]12 (stereo partly specified) [USTUSOLATE B] | – | > 100 | > 100
CC(O)C/C=C/C=C/C(=O)O[C@@H]1C=C2COC(=O)[C@]2(O)[C@@]2(C)CCCC(C)(C)[C@H]12 (stereo partly specified) [USTUSOLATE C] | – | > 100 | 10.5
COC(/C=C/C=C/C(=O)O[C@@H]1C=C2COC(=O)[C@]2(O)[C@@]2(C)CCCC(C)(C)[C@H]12)OC [USTUSOLATE D] | – | > 100 | > 100
CC1(C)CCC[C@@]2(C)[C@H]1[C@H](OC(=O)/C=C/C=C/C=O)C=C1COC(=O)[C@@]12O [USTUSOLATE E] | – | 9 | > 100
CC(C)=C1Oc2c(ccc(CC(C)O)c2CO)C1=O (stereo unspecified) [USTUSORANE A] | – | > 100 | > 100
CC1=Cc2ccc3c(c2CO1)OC(=C(C)C)C3=O [USTUSORANE B] | – | > 100 | > 100
CO[C@H]1O[C@H](C)Cc2ccc3c(c21)OC(=C(C)C)C3=O [USTUSORANE C] | – | > 100 | > 100
CO[C@H]1O[C@H](C)Cc2ccc3c(c21)OC(C(C)C)C3=O (stereo partly specified) [USTUSORANE D] | – | > 100 | > 100
CC(O)Cc1ccc2c(c1CO)OC(C(C)(C)O)C2 (stereo unspecified) [USTUSORANE E] | – | 0.13 | > 100

From ChEMBL document CHEMBL1154293, “Sesquiterpenoids and benzofuranoids from the marine-derived fungus Aspergillus ustus 094102” (J Nat Prod, 2009)
